Experimental data: ChEMBL document CHEMBL1122782, “Bulky amine analogues of ketoprofen: potent antiinflammatory agents” (J Med Chem, 1984)

Assays:
Rattus norvegicus [1] = species on record: Rattus norvegicus; assay: Effective Dose 50 is the amount of material required to elicit inflammatory effect in 50% of an animal population; assay type: functional
Method in brief: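 In the 21-day adjuvant arthritis test in male Sprague-Dawley rats, daily gavage started on the day of M. butyricum injection. At the end, total hind paw volume was measured by mercury displacement. ED50 is the dose giving 50% inhibition of total hind paw volume change.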

Rattus norvegicus [2] = assay: Antiinflammatory efficacy is measured by the percent inhibition of paw volume during the 3 week adjuvant arthritis test at 0.02 mM/kg (7.28 mg); assay type: functional
Method in brief: (§1)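 Male Sprague-Dawley rats (200–230 g) were used in groups of eight. Each received 0.1 mL of 0.6% M. butyricum in heavy mineral oil into the plantar tissue of one hind paw. Daily oral gavage in 1% gum tragacanth or corn oil-water emulsion began on the injection day and ran 21 days. Total hind paw volume was measured by mercury displacement, and inhibition was taken versus vehicle-treated adjuvant controls.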

Rattus norvegicus [3] = assay: Antiinflammatory efficacy is measured by the percent inhibition of paw volume during the 3 week adjuvant arthritis test at 0.08 mM/kg (29.1 mg); assay type: functional; method in brief: as §1
Rattus norvegicus [4] = assay: The mean increase in paw volume was compared between drug treated groups and placebo to calculate the percent inhibition in rats at 0.02 mmol/kg by carrageenan Edema Assay; 30-39; assay type: functional
Rattus norvegicus [5] = assay: The percent inhibition was calculated from the average differences in hind paw volume between the adjuvant injected controls and the adjuvant-injected medicated rats at 0.08 mmol/kg; 60-69; assay type: functional
Rattus norvegicus [6] = assay: Antiinflammatory efficacy is measured by the percent inhibition of paw volume during the 3 week adjuvant arthritis test at 0.005 mM/kg (1.82 mg); assay type: functional; method in brief: as §1
Rattus norvegicus [7] = assay: Ulcerogenicity was measured in intestine during the 3 week adjuvant arthritis test, no of animals with ulcers out of 8 animals tested at 0.08 mM/kg (29.1 mg) was reported; assay type: functional
Method in brief: (§2)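 In the 21-day adjuvant arthritis model, male Sprague-Dawley rats (200–230 g) received an M. butyricum mineral-oil suspension into one hind paw. They were dosed daily by gavage from the day of injection. At the end of the study the rats were killed, and the small intestines were examined for ulcers. Results are given as the number of ulcerated animals over the number tested.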

Rattus norvegicus [8] = assay: Ulcerogenicity was measured in stomach during the 3 week adjuvant arthritis test, no of animals with ulcers out of 7 animals tested at 0.32 mM/kg (116.4 mg) was reported; assay type: functional
Method in brief: (§3)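 Male Sprague-Dawley rats (200–230 g) were injected in the plantar tissue of one hind paw with 0.1 mL of 0.6% M. butyricum suspension in heavy mineral oil. Daily oral gavage began on the day of adjuvant injection and ran for the 21 days, with drug suspended in 1% gum tragacanth or a corn oil-water emulsion. At the end the rats were sacrificed and the small intestine and stomach were examined for ulcers. Results are given as animals with ulcers/animals tested.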

Rattus norvegicus [9] = assay: Ulcerogenicity was measured in stomach during the 3 week adjuvant arthritis test, no of animals with ulcers out of 8 animals tested at 0.08 mM/kg (29.1 mg) was reported; assay type: functional; method in brief: as §3
Rattus norvegicus [10] = assay: Ulcerogenicity was measured in stomach during the 3 week adjuvant arthritis test, no of animals with ulcers out of 8 animals tested at 0.16 mM/kg (58.2 mg) was reported; assay type: functional; method in brief: as §3
Rattus norvegicus [11] = assay: Antiinflammatory efficacy is measured by the weight gain in rats during the 3 week adjuvant arthritis test at 0.16 mM/kg (58.2 mg); assay type: functional
Method in brief: (§4)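 Rats were adjuvant-injected (M. butyricum in mineral oil, one hind paw) or given a mineral-oil placebo. They were dosed by gavage daily for 21 days from the injection day, with vehicle only for both control groups, then weighed at the end. Weight gain % = (treated − adjuvant control)/(negative control − adjuvant control) × 100.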

Rattus norvegicus [12] = assay: Antiinflammatory efficacy is measured by the weight gain in rats during the 3 week adjuvant arthritis test at 0.32 mM/kg (116.4 mg); assay type: functional
Method in brief: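 Male Sprague-Dawley rats (200–230 g), eight per group, received 0.1 mL of 0.6% M. butyricum in heavy mineral oil (negative controls: mineral oil) into one hind-paw plantar tissue. Daily gavage in 1% gum tragacanth or corn oil-water emulsion began on the injection day, for 21 days. Weight gain is expressed as (treated − adjuvant control)/(negative control − adjuvant control) × 100.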

Rattus norvegicus [13] = assay: Ulcerogenicity was measured in intestine during the 3 week adjuvant arthritis test.(animals with ulcers/animals in test) at 0.16 mM/kg (58.2 mg); 4/8; assay type: functional; method in brief: as §3
Rattus norvegicus [14] = assay: Antiinflammatory efficacy is measured by the weight gain in rats during the 3 week adjuvant arthritis test at 0.02 mM/kg (7.28 mg); assay type: functional; method in brief: as §4
Rattus norvegicus [15] = assay: Antiinflammatory efficacy is measured by the weight gain in rats during the 3 week adjuvant arthritis test at 0.08 mM/kg (29.1 mg); assay type: functional; method in brief: as §4
Rattus norvegicus [16] = assay: Antiinflammatory efficacy is measured by the weight gain in rats during the 3 week adjuvant arthritis test at 0.005 mM/kg (1.82 mg); assay type: functional; method in brief: as §4
Rattus norvegicus [17] = assay: Ulcerogenicity was measured in intestine during the 3 week adjuvant arthritis test, no of animals with ulcers out of 7 animals tested at 0.32 mM/kg (116.4 mg) was reported; assay type: functional; method in brief: as §2
[18] = target: prostaglandin synthetase (Bos taurus); assay: Inhibitory concentration against prostaglandin synthetase from bull seminal vesicles
Mus musculus = species on record: Mus musculus; assay: Effective Dose 50 is the amount of material required to elicit analgesic effect in 50% of an animal population
Rattus norvegicus [19] = species on record: Rattus norvegicus; assay: Effective Dose 50 is the amount of material required to produce effect in 50% of an animal population; assay type: functional
Rattus norvegicus [20] = assay: Antiinflammatory efficacy is measured by the percent inhibition of paw volume during the 3 week adjuvant arthritis test at 0.08 mM/kg (32.3 mg); assay type: functional; method in brief: as §1
Rattus norvegicus [21] = assay: Antiinflammatory efficacy is measured by the percent inhibition of paw volume during the 3 week adjuvant arthritis test at 0.02 mM/kg (8.07 mg); assay type: functional; method in brief: as §1
Rattus norvegicus [22] = assay: Potency relative to phenylbutazone at 0.005 mM/kg; assay type: functional
Rattus norvegicus [23] = assay: The percent inhibition was calculated from the average differences in hind paw volume between the adjuvant injected controls and the adjuvant-injected medicated rats at 0.08 mmol/kg; 80-89; assay type: functional
Rattus norvegicus [24] = assay: Antiinflammatory efficacy is measured by the percent inhibition of paw volume during the 3 week adjuvant arthritis test at 0.005 mM/kg (2.02 mg); assay type: functional; method in brief: as §1
Rattus norvegicus [25] = assay: Ulcerogenicity was measured in intestine during the 3 week adjuvant arthritis test, no of animals with ulcers out of 4 animals tested at 0.02 mM/kg (8.07 mg) was reported; assay type: functional; method in brief: as §2
Rattus norvegicus [26] = assay: Ulcerogenicity was measured in intestine during the 3 week adjuvant arthritis test, no of animals with ulcers out of 15 animals tested at 0.08 mM/kg (32.3 mg) was reported; assay type: functional; method in brief: as §2
Rattus norvegicus [27] = assay: Ulcerogenicity was measured in stomach during the 3 week adjuvant arthritis test, no of animals with ulcers out of 4 animals tested at 0.02 mM/kg (8.07 mg) was reported; assay type: functional; method in brief: as §3
Rattus norvegicus [28] = assay: Ulcerogenicity was measured in intestine during the 3 week adjuvant arthritis test, no of animals with ulcers out of tested animals at 0.16 mM/kg (64.6 mg) was reported; Toxic; assay type: functional, organism-based; method in brief: as §3
Rattus norvegicus [29] = assay: Ulcerogenicity was measured in stomach during the 3 week adjuvant arthritis test, no of animals with ulcers out of 15 animals tested at 0.08 mM/kg (32.3 mg) was reported; assay type: functional; method in brief: as §3
Rattus norvegicus [30] = assay: Antiinflammatory efficacy is measured by the weight gain in rats during the 3 week adjuvant arthritis test at 0.02 mM/kg (8.07 mg); assay type: functional; method in brief: as §4
Rattus norvegicus [31] = assay: Antiinflammatory efficacy is measured by the weight gain in rats during the 3 week adjuvant arthritis test at 0.08 mM/kg (32.3 mg); assay type: functional; method in brief: as §4
Rattus norvegicus [32] = assay: Antiinflammatory efficacy is measured by the weight gain in rats during the 3 week adjuvant arthritis test at 0.005 mM/kg (2.02 mg); assay type: functional; method in brief: as §4
Rattus norvegicus [33] = assay: The mean increase in paw volume was compared between drug treated groups and placebo to calculate the percent inhibition in rats at 0.08 mmol/kg by carrageenan Edema Assay; 50-59; assay type: functional
Rattus norvegicus [34] = assay: The percent inhibition was calculated from the average differences in hind paw volume between the adjuvant injected controls and the adjuvant-injected medicated rats at 0.08 mmol/kg; 50-59; assay type: functional
Rattus norvegicus [35] = assay: The mean increase in paw volume was compared between drug treated groups and placebo to calculate the percent inhibition in rats at 0.02 mmol/kg by carrageenan Edema Assay; 0-19; assay type: functional

Question: For `CC(CN1CCOCC1)c1cccc(C(=O)c2ccccc2)c1.Cl` (stereo not drawn), which ED50 (Rattus norvegicus [1]) is on record?
Answer: 5 µmol/kg

Question: What about the Inhibition (Rattus norvegicus [2]) of the same compound?
Answer: 72%

Question: What about the Inhibition (Rattus norvegicus [3]) of the same compound?
Answer: 89%

Question: What about the Inhibition (Rattus norvegicus [4]) of the same compound?
Answer: 30%

Question: And the Inhibition (Rattus norvegicus [5])?
Answer: 60%

Question: What about the Inhibition (Rattus norvegicus [6]) of the same compound?
Answer: 49%

Question: What about the Ulcerogenic index (Rattus norvegicus [7]) of the same compound?
Answer: 5

Question: And the Ulcerogenic index (Rattus norvegicus [8])?
Answer: 1

Question: What about the Ulcerogenic index (Rattus norvegicus [9]) of the same compound?
Answer: 0

Question: And the Ulcerogenic index (Rattus norvegicus [10])?
Answer: 2

Question: And the Weight gain (Rattus norvegicus [11])?
Answer: 70%

Question: What about the Weight gain (Rattus norvegicus [12]) of the same compound?
Answer: 46%

Question: And the Ulcerogenic index (Rattus norvegicus [13])?
Answer: 4

Question: And the Weight gain (Rattus norvegicus [14])?
Answer: 10%

Question: What about the Weight gain (Rattus norvegicus [15]) of the same compound?
Answer: 43%

Question: What about the Weight gain (Rattus norvegicus [16]) of the same compound?
Answer: 2%

Question: What about the Ulcerogenic index (Rattus norvegicus [17]) of the same compound?
Answer: 7

Question: And the IC50 [18]?
Answer: 10 µM

Question: What about the ED50 (Mus musculus) of the same compound?
Answer: 8.4 mg/kg

Question: With `CC(CN1CCCCC1CC1CCCCC1)c1cccc(C(=O)c2ccccc2)c1` (stereo not drawn) as the compound, how does the ED50 (Rattus norvegicus [19]) read?
Answer: 3 µmol/kg

Question: What about the Inhibition (Rattus norvegicus [20]) of the same compound?
Answer: 90%

Question: And the Inhibition (Rattus norvegicus [21])?
Answer: 79%

Question: And the inhibition in vivo at 20 µmol/kg (Rattus norvegicus [4]; Rattus norvegicus)?
Answer: 30%

Question: What about the Relative potency (Rattus norvegicus [22]) of the same compound?
Answer: 8.7%

Question: What about the inhibition in vivo at 80 µmol/kg (Rattus norvegicus [23]) of the same compound?
Answer: 80%

Question: What about the Inhibition (Rattus norvegicus [24]) of the same compound?
Answer: 56%

Question: And the Ulcerogenic index (Rattus norvegicus [25])?
Answer: 1

Question: What about the Ulcerogenic index (Rattus norvegicus [26]) of the same compound?
Answer: 4

Question: What about the Ulcerogenic index (Rattus norvegicus [27]) of the same compound?
Answer: 0

Question: And the Ulcerogenic index (Rattus norvegicus [28])?
Answer: Toxic

Question: And the Ulcerogenic index (Rattus norvegicus [29])?
Answer: 1

Question: And the Weight gain (Rattus norvegicus [30])?
Answer: 55%

Question: What about the Weight gain (Rattus norvegicus [31]) of the same compound?
Answer: 82%

Question: What about the Weight gain (Rattus norvegicus [32]) of the same compound?
Answer: 27%

Question: And the ED50 (Mus musculus)?
Answer: 55 mg/kg

Question: `CC(CN1C(C)CCCC1C)c1cccc(C(=O)c2ccccc2)c1` (stereo not drawn) was tested. Which inhibition in vivo at 80 µmol/kg (Rattus norvegicus [33]) did it give?
Answer: 50%

Question: What does the source list for `CC1CCCC(C)N1CCc1cccc(C(O)c2ccccc2)c1` (stereo not drawn)?
Answer: inhibition in vivo at 80 µmol/kg (Rattus norvegicus [34]): 50%; inhibition in vivo at 20 µmol/kg (Rattus norvegicus [35]): 0%
